Measurements from ChEMBL document CHEMBL1152541, “Staurosporine tethered peptide ligands that target cAMP-dependent protein kinase (PKA): optimization and selectivity profiling” (Bioorg Med Chem, 2009).
Values belong to the compound of their own block, whether it stands above or below them. *1 amine or outer side, *2 acyl side, *3 side chain or, on linkers, in order; H or OH if unused. Where a SMILES comes first, the peptide text is derived from it. Bridges are numbered along the chain shown (N, C = ends). [ ]: non-standard residue; d: D form. The star is where a group is joined. Staurosporine = CO[C@@H]1[C@H](N(C)*)C[C@H]2O[C@]1(C)n1c3ccccc3c3c4c(c5c6ccccc6n2c5c31)C(=O)NC4; Suc = O=C(CCC(=O)[*:2])[*:1]; Dap = NC[C@H](N)C(=O)O; βAla = NCCC(=O)O

Assays:
[1] = biological target: T1, Testis-specific serine/threonine-protein kinase 1 (Homo sapiens) (UniProt Q9BXA7); assay: Binding affinity to human TSSK1 at 500 nM by cell-based competition binding assay relative to control in presence of DTT
T1 sequence (whole entry): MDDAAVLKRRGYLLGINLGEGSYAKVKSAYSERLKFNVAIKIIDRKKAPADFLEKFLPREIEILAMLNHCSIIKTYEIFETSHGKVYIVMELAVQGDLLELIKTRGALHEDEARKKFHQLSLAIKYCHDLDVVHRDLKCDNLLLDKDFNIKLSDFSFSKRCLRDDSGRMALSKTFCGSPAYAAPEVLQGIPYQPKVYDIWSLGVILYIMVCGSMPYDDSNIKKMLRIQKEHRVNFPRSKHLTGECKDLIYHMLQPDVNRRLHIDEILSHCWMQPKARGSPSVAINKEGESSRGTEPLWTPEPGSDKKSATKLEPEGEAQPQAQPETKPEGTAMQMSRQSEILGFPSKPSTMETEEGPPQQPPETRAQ

[2] = biological target: T2, Serine/threonine-protein kinase DCLK1 (Homo sapiens) (UniProt O15075); assay: Binding affinity to human DCAMKL1 at 500 nM by cell-based competition binding assay relative to control in presence of DTT
T2 sequence (whole entry): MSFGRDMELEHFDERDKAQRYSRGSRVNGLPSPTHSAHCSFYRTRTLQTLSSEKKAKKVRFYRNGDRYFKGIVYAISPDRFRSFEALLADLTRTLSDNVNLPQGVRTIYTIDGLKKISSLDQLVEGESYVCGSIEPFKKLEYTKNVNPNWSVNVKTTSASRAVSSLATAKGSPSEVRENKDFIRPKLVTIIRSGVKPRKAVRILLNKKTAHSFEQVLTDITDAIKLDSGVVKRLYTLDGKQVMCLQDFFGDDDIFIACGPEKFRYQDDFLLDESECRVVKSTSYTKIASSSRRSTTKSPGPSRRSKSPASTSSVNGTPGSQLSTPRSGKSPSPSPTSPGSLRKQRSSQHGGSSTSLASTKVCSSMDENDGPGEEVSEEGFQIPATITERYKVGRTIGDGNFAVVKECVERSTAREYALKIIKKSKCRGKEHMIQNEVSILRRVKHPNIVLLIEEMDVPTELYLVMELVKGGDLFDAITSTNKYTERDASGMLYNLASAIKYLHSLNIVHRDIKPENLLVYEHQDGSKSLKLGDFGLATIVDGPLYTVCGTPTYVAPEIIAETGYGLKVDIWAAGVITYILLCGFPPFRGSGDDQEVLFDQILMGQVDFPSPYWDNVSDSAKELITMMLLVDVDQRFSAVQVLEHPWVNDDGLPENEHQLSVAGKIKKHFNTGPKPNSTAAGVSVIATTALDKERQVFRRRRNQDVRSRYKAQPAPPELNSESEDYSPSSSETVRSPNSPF
Method in brief: (§1)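 Commercial (Ambit) competitive kinase-binding panel of 90 kinases measured the binding profile. Run under reducing conditions of 7.5 mM DTT. Binding is expressed relative to control.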

[3] = biological target: Aurora kinase B (Homo sapiens) (UniProt Q96GD4); assay: Binding affinity to human aurora kinase B at 500 nM by cell-based competition binding assay relative to control in presence of DTT
[4] = biological target: 3-phosphoinositide-dependent protein kinase 1 (Homo sapiens) (UniProt O15530); assay: Ratio of compound to staurosporine binding affinity to PDK1 in presence of DTT
[5] = biological target: Insulin receptor (Homo sapiens) (UniProt P06213); assay: Binding affinity to human INSR at 500 nM by cell-based competition binding assay relative to control in presence of DTT
Method in brief: (§2)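 Competition binding screen (Ambit) across a panel of 90 kinases, scoring test ligand displacement of each kinase's binding relative to control. The screen ran under reducing conditions with 7.5 mM DTT.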

[6] = biological target: Mitogen-activated protein kinase kinase kinase 4 (Homo sapiens) (UniProt Q9Y6R4); assay: Binding affinity to human MAP3K4 at 200 nM by cell-based competition binding assay relative to control in presence of DTT; method in brief: as §2
[7] = biological target: T2, Serine/threonine-protein kinase DCLK1 (Homo sapiens); assay: Binding affinity to human DCAMKL1 at 200 nM by cell-based competition binding assay relative to control in presence of DTT; method in brief: as §1
[8] = biological target: Phosphatidylinositol 4,5-bisphosphate 3-kinase catalytic subunit gamma isoform (Homo sapiens) (UniProt P48736); assay: Binding affinity to human PIK3Cgamma at 200 nM by cell-based competition binding assay relative to control in presence of DTT
[9] = biological target: Casein kinase I isoform gamma-2 (Homo sapiens) (UniProt P78368); assay: Binding affinity to human CSNK1G2 at 50 nM by cell-based competition binding assay relative to control in presence of DTT; method in brief: as §1
[10] = biological target: Mitogen-activated protein kinase 9 (Homo sapiens) (UniProt P45984); assay: Binding affinity to human JNK2 at 50 nM by cell-based competition binding assay relative to control in presence of DTT; method in brief: as §2
[11] = biological target: Proto-oncogene tyrosine-protein kinase Src (Homo sapiens) (UniProt P12931); assay: Binding affinity to human SRC at 50 nM by cell-based competition binding assay relative to control in presence of DTT
[12] = biological target: Mitogen-activated protein kinase kinase kinase 4 (Homo sapiens) (UniProt Q9Y6R4); assay: Binding affinity to human MAP3K4 at 50 nM by cell-based competition binding assay relative to control in presence of DTT; method in brief: as §2
[13] = biological target: Mitogen-activated protein kinase 14 (Homo sapiens) (UniProt Q16539); assay: Binding affinity to human p38alpha at 50 nM by cell-based competition binding assay relative to control in presence of DTT
[14] = biological target: Serine/threonine-protein kinase PLK1 (Homo sapiens) (UniProt P53350); assay: Binding affinity to human PLK1 at 50 nM by cell-based competition binding assay relative to control in presence of DTT
[15] = biological target: Tyrosine-protein kinase ABL1 (Homo sapiens) (UniProt P00519); assay: Binding affinity to human ABL1 at 50 nM by cell-based competition binding assay relative to control in presence of DTT
Method in brief: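 Kinase binding profiling ran on a commercial (Ambit) competitive binding screen against a panel of 90 kinases. The screen used reducing conditions with 7.5 mM DTT. To withstand the DTT, the bivalent ligand was tested as its amide isostere, with the disulfide replaced. A staurosporine derivative carrying a 3 β-alanine linker was run as the reference compound.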

Sequence of Mitogen-activated protein kinase kinase kinase 4 (Homo sapiens) (Q9Y6R4 whole entry): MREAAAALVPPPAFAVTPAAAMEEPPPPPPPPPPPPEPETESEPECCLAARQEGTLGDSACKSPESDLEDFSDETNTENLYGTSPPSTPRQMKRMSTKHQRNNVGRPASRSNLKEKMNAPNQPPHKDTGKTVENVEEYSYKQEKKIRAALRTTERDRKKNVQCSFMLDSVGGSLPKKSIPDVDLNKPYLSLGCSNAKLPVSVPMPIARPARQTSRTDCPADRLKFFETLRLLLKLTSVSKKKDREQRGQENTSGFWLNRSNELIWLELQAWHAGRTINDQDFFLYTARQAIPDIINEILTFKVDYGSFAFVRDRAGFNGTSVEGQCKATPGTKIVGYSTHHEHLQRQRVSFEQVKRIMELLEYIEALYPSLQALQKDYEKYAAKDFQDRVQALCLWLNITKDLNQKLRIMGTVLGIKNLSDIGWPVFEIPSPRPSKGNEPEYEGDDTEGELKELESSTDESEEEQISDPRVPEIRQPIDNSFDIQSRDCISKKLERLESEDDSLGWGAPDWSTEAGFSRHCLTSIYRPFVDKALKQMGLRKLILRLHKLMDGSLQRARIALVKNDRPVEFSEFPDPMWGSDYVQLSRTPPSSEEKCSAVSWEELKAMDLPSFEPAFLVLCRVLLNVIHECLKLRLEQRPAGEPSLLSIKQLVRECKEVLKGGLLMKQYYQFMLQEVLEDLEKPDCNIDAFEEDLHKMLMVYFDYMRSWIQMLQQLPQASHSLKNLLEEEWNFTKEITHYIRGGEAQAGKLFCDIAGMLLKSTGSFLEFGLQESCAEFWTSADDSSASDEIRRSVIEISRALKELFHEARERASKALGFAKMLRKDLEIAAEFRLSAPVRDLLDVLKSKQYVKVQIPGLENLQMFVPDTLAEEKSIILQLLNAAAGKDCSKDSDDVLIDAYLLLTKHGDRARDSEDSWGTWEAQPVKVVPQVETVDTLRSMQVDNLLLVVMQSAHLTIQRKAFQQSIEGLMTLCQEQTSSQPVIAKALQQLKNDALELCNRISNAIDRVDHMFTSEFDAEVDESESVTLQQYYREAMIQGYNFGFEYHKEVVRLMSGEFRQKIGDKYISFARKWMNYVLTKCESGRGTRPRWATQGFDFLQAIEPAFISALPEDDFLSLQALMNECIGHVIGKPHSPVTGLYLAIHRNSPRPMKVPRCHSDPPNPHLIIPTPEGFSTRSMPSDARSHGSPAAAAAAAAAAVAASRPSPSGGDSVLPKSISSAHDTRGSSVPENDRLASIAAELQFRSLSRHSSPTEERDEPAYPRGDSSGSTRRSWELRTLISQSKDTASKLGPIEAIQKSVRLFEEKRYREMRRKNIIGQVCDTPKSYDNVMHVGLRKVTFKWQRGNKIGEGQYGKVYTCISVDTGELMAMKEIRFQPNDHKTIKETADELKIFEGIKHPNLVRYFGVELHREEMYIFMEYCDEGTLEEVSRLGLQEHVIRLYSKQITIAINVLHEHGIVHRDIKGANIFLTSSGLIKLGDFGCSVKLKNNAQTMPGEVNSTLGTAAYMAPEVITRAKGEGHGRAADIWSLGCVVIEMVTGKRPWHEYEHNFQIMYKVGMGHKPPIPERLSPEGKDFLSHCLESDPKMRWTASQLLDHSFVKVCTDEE
Sequence of Casein kinase I isoform gamma-2 (Homo sapiens) (P78368 whole entry, looked up, canonical isoform): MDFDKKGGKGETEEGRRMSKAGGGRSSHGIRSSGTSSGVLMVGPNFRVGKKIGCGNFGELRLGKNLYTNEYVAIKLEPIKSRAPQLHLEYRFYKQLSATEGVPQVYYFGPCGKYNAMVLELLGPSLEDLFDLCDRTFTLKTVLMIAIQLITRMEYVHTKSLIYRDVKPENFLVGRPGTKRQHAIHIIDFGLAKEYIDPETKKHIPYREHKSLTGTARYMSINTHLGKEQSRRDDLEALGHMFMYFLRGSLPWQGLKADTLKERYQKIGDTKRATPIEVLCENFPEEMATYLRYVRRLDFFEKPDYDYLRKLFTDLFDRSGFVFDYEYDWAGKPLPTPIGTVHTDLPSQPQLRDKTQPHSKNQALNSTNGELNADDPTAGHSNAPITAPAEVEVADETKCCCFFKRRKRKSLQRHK
Sequence of Tyrosine-protein kinase ABL1 (Homo sapiens) (P00519 whole entry): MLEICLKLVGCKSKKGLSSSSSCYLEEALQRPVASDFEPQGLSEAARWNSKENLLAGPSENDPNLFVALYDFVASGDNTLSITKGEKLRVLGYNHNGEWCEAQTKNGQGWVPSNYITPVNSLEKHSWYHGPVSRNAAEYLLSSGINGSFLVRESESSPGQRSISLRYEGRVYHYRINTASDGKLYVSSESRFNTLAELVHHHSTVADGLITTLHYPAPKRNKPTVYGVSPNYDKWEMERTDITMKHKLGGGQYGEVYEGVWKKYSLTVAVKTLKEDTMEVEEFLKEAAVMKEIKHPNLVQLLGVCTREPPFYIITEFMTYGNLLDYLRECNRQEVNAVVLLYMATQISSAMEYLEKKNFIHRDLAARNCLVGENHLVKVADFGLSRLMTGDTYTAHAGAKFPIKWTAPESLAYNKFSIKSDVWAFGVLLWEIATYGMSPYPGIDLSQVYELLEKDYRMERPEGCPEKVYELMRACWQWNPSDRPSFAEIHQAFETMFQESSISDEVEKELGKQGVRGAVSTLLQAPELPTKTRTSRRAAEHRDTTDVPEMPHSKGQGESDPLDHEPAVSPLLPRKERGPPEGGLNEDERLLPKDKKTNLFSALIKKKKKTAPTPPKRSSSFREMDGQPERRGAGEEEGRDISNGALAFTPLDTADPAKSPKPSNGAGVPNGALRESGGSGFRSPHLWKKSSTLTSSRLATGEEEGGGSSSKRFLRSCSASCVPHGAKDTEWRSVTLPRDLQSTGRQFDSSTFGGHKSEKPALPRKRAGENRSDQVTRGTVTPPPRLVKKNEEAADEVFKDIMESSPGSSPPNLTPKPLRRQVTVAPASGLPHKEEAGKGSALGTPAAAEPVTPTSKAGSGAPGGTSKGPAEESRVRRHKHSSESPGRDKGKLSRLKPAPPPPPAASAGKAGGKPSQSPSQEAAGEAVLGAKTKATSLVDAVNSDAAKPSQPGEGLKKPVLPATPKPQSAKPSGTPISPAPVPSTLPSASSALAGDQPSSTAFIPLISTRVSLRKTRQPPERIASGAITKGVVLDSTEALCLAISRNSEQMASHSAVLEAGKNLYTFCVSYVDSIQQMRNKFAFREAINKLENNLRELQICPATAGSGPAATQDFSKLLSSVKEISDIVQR
Sequence of Serine/threonine-protein kinase PLK1 (Homo sapiens) (P53350 whole entry): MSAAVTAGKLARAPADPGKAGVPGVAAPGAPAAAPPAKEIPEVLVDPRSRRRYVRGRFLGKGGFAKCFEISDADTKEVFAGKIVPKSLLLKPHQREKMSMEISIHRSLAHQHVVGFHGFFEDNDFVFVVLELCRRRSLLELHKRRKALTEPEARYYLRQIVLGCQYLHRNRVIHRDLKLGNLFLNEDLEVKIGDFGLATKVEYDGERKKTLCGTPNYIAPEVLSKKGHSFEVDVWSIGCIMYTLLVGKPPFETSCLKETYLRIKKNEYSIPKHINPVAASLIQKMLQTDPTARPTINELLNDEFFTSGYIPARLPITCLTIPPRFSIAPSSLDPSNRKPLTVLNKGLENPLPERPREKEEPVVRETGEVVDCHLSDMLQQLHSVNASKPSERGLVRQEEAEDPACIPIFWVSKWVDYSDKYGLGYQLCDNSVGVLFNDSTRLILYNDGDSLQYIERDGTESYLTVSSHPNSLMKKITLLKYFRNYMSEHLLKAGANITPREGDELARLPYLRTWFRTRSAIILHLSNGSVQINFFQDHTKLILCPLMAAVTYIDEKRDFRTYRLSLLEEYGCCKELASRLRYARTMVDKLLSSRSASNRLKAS
Sequence of 3-phosphoinositide-dependent protein kinase 1 (Homo sapiens) (O15530 whole entry, looked up): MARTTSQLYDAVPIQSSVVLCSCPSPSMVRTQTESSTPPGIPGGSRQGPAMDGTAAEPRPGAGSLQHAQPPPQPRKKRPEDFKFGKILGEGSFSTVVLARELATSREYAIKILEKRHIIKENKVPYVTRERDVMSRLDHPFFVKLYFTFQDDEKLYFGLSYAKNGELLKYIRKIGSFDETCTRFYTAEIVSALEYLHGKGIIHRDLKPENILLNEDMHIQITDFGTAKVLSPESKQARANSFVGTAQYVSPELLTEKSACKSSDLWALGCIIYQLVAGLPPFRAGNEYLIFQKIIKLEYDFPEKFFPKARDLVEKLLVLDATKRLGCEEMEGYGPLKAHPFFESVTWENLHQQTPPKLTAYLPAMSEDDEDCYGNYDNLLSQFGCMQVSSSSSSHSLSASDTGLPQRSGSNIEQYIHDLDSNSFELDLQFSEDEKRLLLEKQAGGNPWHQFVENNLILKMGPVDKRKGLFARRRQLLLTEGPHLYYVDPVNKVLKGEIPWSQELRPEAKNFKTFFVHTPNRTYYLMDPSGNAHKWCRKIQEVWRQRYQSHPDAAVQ
Sequence of Proto-oncogene tyrosine-protein kinase Src (Homo sapiens) (P12931 2-536 limits assumed): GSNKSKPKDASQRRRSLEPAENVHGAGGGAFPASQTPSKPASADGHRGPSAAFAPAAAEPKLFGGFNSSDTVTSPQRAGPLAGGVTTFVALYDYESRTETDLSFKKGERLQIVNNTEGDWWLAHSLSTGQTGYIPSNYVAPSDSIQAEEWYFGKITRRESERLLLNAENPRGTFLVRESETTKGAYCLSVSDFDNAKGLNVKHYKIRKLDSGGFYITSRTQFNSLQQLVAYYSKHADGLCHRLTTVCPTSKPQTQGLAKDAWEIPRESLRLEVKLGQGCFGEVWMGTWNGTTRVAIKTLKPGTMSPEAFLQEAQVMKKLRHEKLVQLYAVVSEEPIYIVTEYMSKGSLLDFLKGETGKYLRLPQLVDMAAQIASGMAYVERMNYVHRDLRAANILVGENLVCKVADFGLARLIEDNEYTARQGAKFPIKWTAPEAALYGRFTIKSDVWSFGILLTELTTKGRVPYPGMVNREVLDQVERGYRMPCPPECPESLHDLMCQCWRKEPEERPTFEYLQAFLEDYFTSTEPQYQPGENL

Activity [1]: 2.6%
Activity [2]: 100%
Activity [3]: 0%
Selectivity ratio [4]: 52
Activity [5]: 55%
SMILES: CO[C@@H]1[C@H](N(C)C(=O)CCC(=O)NCCC(=O)NCCC(=O)NCCC(N)=O)C[C@H]2O[C@]1(C)n1c3ccccc3c3c4c(c5c6ccccc6n2c5c31)C(=O)NC4

Activity [6]: 94%
Activity [7]: 100%
Activity [8]: 100%
SMILES: CO[C@@H]1[C@H](N(C)C(=O)CCC(=O)NCCC(=O)NCCC(=O)NCCC(=O)NCCC(=O)NCCC(=O)NCCC(=O)NCCC(=O)N[C@H]2CSSC[C@@H](C(=O)NCC(N)=O)NC(=O)CNC(=O)[C@H](Cc3ccccc3)NC(=O)[C@H](C(C)C)NC(=O)[C@H](CCCNC(=N)N)NC(=O)[C@H](Cc3ccccc3)NC(=O)[C@H](C(C)C)NC2=O)C[C@H]2O[C@]1(C)n1c3ccccc3c3c4c(c5c6ccccc6n2c5c31)C(=O)NC4 ({Staurosporine-Suc-βAla-βAla-βAla-βAla-βAla-βAla-βAla}-CVFRVFGCG-NH2; disulfide 1-8)

Activity [9]: 100%
Activity [10]: 88%
Activity [11]: 100%
Activity [12]: 96%
Activity [13]: 95%
Activity [14]: 100%
Activity [15]: 94%
SMILES: CO[C@@H]1[C@H](N(C)C(=O)CCC(=O)NCCC(=O)NCCC(=O)NCCC(=O)NCCC(=O)NCCC(=O)NCCC(=O)NCCC(=O)N[C@H]2CNC(=O)C[C@@H](C(N)=O)NC(=O)CNC(=O)[C@H](Cc3ccccc3)NC(=O)[C@H](C(C)C)NC(=O)[C@H](CCCNC(=N)N)NC(=O)[C@H](Cc3ccccc3)NC(=O)[C@H](C(C)C)NC2=O)C[C@H]2O[C@]1(C)n1c3ccccc3c3c4c(c5c6ccccc6n2c5c31)C(=O)NC4 ({Staurosporine-Suc-βAla-βAla-βAla-βAla-βAla-βAla-βAla}-[Dap]VFRVFGD-NH2; lactam 1-8)
